Calls of active or inactive are those of the source.
Assays:
[1] = test system: Poliovirus 1; assay: Antiviral activity against Human poliovirus type 1 infected in mouse assessed as protection from virus-induced death at 10 mg/kg, ip administered 1 hr post infection once daily for 5 days measured after 7 days by plaque assay; assay type: functional, organism-based; set-up: dose 10 mg/kg
In short: (§1)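 Poliovirus receptor transgenic (cPVR) mice, about 10 weeks old, were infected i.p. with 3 × 10^8 PFU wt PV1. They received 200 μg (~10 mg/kg) PPMO in 500 μl sterile PBS i.p., or PBS alone, at 1 h p.i. and then every 24 h ([…]; 6 mice per group). Mice were monitored daily for paralysis and death, and euthanized at near-total paralysis.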

[2] = test system: Poliovirus 1; assay: Antiviral activity against Human poliovirus type 1 infected in mouse assessed as protection from virus-induced paralytic symptom at 10 mg/kg, ip administered 1 hr post infection once daily for 5 days measured after 7 days by plaque assay; assay type: functional, organism-based; set-up: dose 10 mg/kg; in short: as §1
[3] = test system: Poliovirus 1; assay: Antiviral activity against Human poliovirus type 1 infected in mouse assessed as viral titer in spinal cord at 10 mg/kg, ip administered 1 hr post infection once daily for 5 days measured after 8 days by plaque assay; assay type: functional, organism-based; set-up: dose 10 mg/kg
[4] = test system: Poliovirus 1; assay: Antiviral activity against Human poliovirus type 1 infected in mouse assessed as protection from virus-induced death at 10 mg/kg, ip administered 1 hr post infection once daily for 5 days measured after 10 days by plaque assay; assay type: functional, organism-based; set-up: dose 10 mg/kg; in short: as §1
[5] = test system: Poliovirus 1; assay: Antiviral activity against Human poliovirus type 1 infected in mouse assessed as viral titer in muscle at 10 mg/kg, ip administered 1 hr post infection once daily for 5 days measured after 7 days by plaque assay; assay type: functional, organism-based; set-up: dose 10 mg/kg; conditions: Muscle tissue
[6] = test system: Poliovirus 1; assay: Antiviral activity against Human poliovirus type 1 infected in Human HeLa cell after 21 hrs post infection by plaque assay; assay type: functional, organism-based; conditions: Enterovirus C
In short: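 HeLa cells infected with cDNA-derived PV1 (MOI 0.1), then treated after infection with 2 to 100 μM PPMO. Supernatant virus was titrated by plaque assay on HeLa monolayers 21 h later: 1% agar overlay, 36 h at 37°C, formaldehyde fixation, crystal violet staining and plaque count. IC50 was taken from triplicate samples.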

[7] = test system: Poliovirus 1; assay: Antiviral activity against Human poliovirus type 1 infected in mouse assessed as viral titer in small intestine at 10 mg/kg, ip administered 1 hr post infection once daily for 5 days measured after 7 days by plaque assay; assay type: functional, organism-based; set-up: dose 10 mg/kg
[8] = test system: Vero; assay: Cytotoxicity against African green monkey Vero cells at 10 uM after 24 hrs by MTS assay; assay type: cell-based; conditions: chlorocebus sabaeus
[9] = test system: Poliovirus 1; assay: Antiviral activity against Human poliovirus type 1 infected in mouse assessed as protection from virus-induced paralytic symptom at 10 mg/kg, ip administered 1 hr post infection once daily for 5 days measured after 10 days by plaque assay; assay type: functional, organism-based; set-up: dose 10 mg/kg; in short: as §1
[10] = test system: Poliovirus 1; assay: Antiviral activity against Human poliovirus type 1 infected in Human HeLa cell assessed as inhibition of translation at 10 uM by luciferase reporter gene assay; assay type: functional, organism-based
In short: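 HeLa cells were pretreated 4 h with 10 μM PPMO, then electroporated with 20 μg noncapped PV1-Luc replicon RNA (IRES-driven). They were kept in medium with 10 μM PPMO, with or without 2 mM guanidine HCl, at 37°C in 5% CO2. Luciferase in cell lysates was read at 1-h intervals after transfection. Two experiments were averaged.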

[11] = test system: Poliovirus 1; assay: Antiviral activity against Human poliovirus type 1 infected in mouse assessed as viral titer in spleen at 10 mg/kg, ip administered 1 hr post infection once daily for 5 days measured after 10 days by plaque assay; assay type: functional, organism-based; set-up: dose 10 mg/kg
[12] = test system: Poliovirus 1; assay: Antiviral activity against Human poliovirus type 1 infected in mouse assessed as viral titer in brain 10 mg/kg, ip administered 1 hr post infection once daily for 5 days measured after 8 days by plaque assay; assay type: functional, organism-based; set-up: dose 10 mg/kg
[13] = test system: HeLa; assay: Cytotoxicity against human HeLa cells 10 uM after 24 hrs by MTS assay; assay type: cell-based
In short: (§2)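 HeLa cells at ~80% confluence, uninfected, exposed to 1–100 μM PPMO or water (mock) in serum-free DMEM-F-12 (1:1) for 24 h. MTS reagent was added for 4 h and absorbance read at 492 nm. Viability was expressed as percent of water-treated cells (set to 100%), averaged over 12 wells.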

[14] = test system: Poliovirus 1; assay: Antiviral activity against Human poliovirus type 1 infected in mouse assessed as protection from virus-induced paralytic symptom at 10 mg/kg, ip administered 1 hr post infection once daily for 5 days measured after 8 days by plaque assay; assay type: functional, organism-based; set-up: dose 10 mg/kg; in short: as §1
[15] = test system: HeLa; assay: Cytotoxicity against human HeLa cells at 10 uM by MTS assay; assay type: cell-based; in short: as §2
[16] = test system: Poliovirus 1; assay: Antiviral activity against Human poliovirus type 1 infected in mouse assessed as protection from virus-induced death at 10 mg/kg, ip administered 1 hr post infection once daily for 5 days measured after 8 days by plaque assay; assay type: functional, organism-based; set-up: dose 10 mg/kg; in short: as §1
[17] = test system: SK-N-MC; assay: Cytotoxicity against human SK-N-MC cell at 10 uM after 24 hrs by MTS assay; assay type: cell-based
[18] = test system: Poliovirus 1; assay: Antiviral activity against Human poliovirus type 1 infected in mouse assessed as viral titer in small intestine at 10 mg/kg, ip administered 1 hr post infection once daily for 5 days measured after 10 days by plaque assay; assay type: functional, organism-based; set-up: dose 10 mg/kg
[19] = test system: Poliovirus 1; assay: Antiviral activity against Human poliovirus type 1 infected in mouse assessed as viral titer in large intestine at 10 mg/kg, ip administered 1 hr post infection once daily for 5 days measured after 8 days by plaque assay; assay type: functional, organism-based; set-up: dose 10 mg/kg
[20] = test system: Poliovirus 1; assay: Antiviral activity against Human poliovirus type 1 infected in mouse assessed as viral titer in muscle at 10 mg/kg, ip administered 1 hr post infection once daily for 5 days measured after 8 days by plaque assay; assay type: functional, organism-based; set-up: dose 10 mg/kg; conditions: Muscle tissue
[21] = test system: Poliovirus 1; assay: Antiviral activity against Human poliovirus type 1 infected in mouse assessed as viral titer in brain at 10 mg/kg, ip administered 1 hr post infection once daily for 5 days measured after 7 days by plaque assay; assay type: functional, organism-based; set-up: dose 10 mg/kg
[22] = test system: Poliovirus 1; assay: Antiviral activity against Human poliovirus type 1 infected in mouse assessed as viral titer in large intestine at 10 mg/kg, ip administered 1 hr post infection once daily for 5 days measured after 7 days by plaque assay; assay type: functional, organism-based; set-up: dose 10 mg/kg
[23] = test system: Poliovirus 1; assay: Antiviral activity against Human poliovirus type 1 infected in mouse assessed as viral titer in spleen at 10 mg/kg, ip administered 1 hr post infection once daily for 5 days measured after 8 days by plaque assay; assay type: functional, organism-based; set-up: dose 10 mg/kg
[24] = test system: Poliovirus 1; assay: Antiviral activity against Human poliovirus type 1 infected in mouse assessed as viral titer in spinal cord at 10 mg/kg, ip administered 1 hr post infection once daily for 5 days measured after 10 days by plaque assay; assay type: functional, organism-based; set-up: dose 10 mg/kg
[25] = test system: Poliovirus 1; assay: Antiviral activity against Human poliovirus type 1 infected in mouse assessed as viral titer in small intestine at 10 mg/kg, ip administered 1 hr post infection once daily for 5 days measured after 8 days by plaque assay; assay type: functional, organism-based; set-up: dose 10 mg/kg
[26] = test system: Poliovirus 1; assay: Antiviral activity against Human poliovirus type 1 infected in mouse assessed as viral titer in spinal cord at 10 mg/kg, ip administered 1 hr post infection once daily for 5 days measured after 7 days by plaque assay; assay type: functional, organism-based; set-up: dose 10 mg/kg
[27] = test system: Poliovirus 1; assay: Antiviral activity against Human poliovirus type 1 infected in mouse assessed as viral titer in muscle at 10 mg/kg, ip administered 1 hr post infection once daily for 5 days measured after 10 days by plaque assay; assay type: functional, organism-based; set-up: dose 10 mg/kg; conditions: Muscle tissue
[28] = test system: Poliovirus 1; assay: Antiviral activity against Human poliovirus type 1 infected in mouse assessed as viral titer in brain at 10 mg/kg, ip administered 1 hr post infection once daily for 5 days measured after 10 days by plaque assay; assay type: functional, organism-based; set-up: dose 10 mg/kg
[29] = test system: Poliovirus 1; assay: Antiviral activity against Human poliovirus type 1 infected in mouse assessed as viral titer in spleen at 10 mg/kg, ip administered 1 hr post infection once daily for 5 days measured after 7 days by plaque assay; assay type: functional, organism-based; set-up: dose 10 mg/kg
[30] = test system: Poliovirus 1; assay: Antiviral activity against Human poliovirus type 1 infected in Human HeLa cell assessed as inhibition of translation at 10 ug/ml by luciferase reporter gene assay; assay type: functional, organism-based
In short: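 In-cell translation control: HeLa cells electroporated with 20 μg PV1-Luc replicon RNA were placed in medium with 10 μg/ml puromycin at 37°C in 5% CO2. Luciferase in lysates was read by luminometer at hourly time points after transfection. Two experiments were averaged.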

[31] = test system: Poliovirus 1; assay: Antiviral activity against Human poliovirus type 1 infected in mouse assessed as viral titer in large intestine at 10 mg/kg, ip administered 1 hr post infection once daily for 5 days measured after 10 days by plaque assay; assay type: functional, organism-based; set-up: dose 10 mg/kg
[32] = test system: HeLa; assay: Cytotoxicity against human HeLa cell after 21 hrs by MTS assay; assay type: functional, cell-based
In short: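 Uninfected HeLa cells were exposed to a range of PPMO concentrations for 21 h, then read by MTS assay (4 h, absorbance 492 nm) against water-mock cells set to 100%. CC50 was taken from the concentration–viability curve, and triplicate samples were averaged.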

Cc1cn([C@H]2CN(P(=O)(OC[C@@H]3CN(P(=O)(OC[C@@H]4CNC[C@H](n5cnc6c(=O)[nH]c(N)nc65)O4)N(C)C)C[C@H](n4cnc5c(N)ncnc54)O3)N(C)C)C[C@@H](COP(=O)(N(C)C)N3C[C@@H](COP(=O)(N(C)C)N4C[C@@H](COP(=O)(N(C)C)N5C[C@@H](COP(=O)(N(C)C)N6C[C@@H](COP(=O)(N(C)C)N7C[C@@H](COP(=O)(N(C)C)N8C[C@@H](COP(=O)(N(C)C)N9C[C@@H](COP(=O)(N(C)C)N%10C[C@@H](COP(=O)(N(C)C)N%11C[C@@H](COP(=O)(N(C)C)N%12C[C@@H](COP(=O)(N(C)C)N%13C[C@@H](COP(=O)(N(C)C)N%14C[C@@H](COP(=O)(N(C)C)N%15C[C@@H](COP(=O)(N(C)C)N%16C[C@@H](COP(=O)(N(C)C)N%17C[C@@H](COP(=O)(N(C)C)N%18C[C@@H](COP(=O)(N(C)C)N%19C[C@@H](COP(=O)(N(C)C)N%20C[C@@H](COP(=O)(N(C)C)N%21C[C@@H](COP(=O)(N(C)C)N%22CCN(C(=O)CCNC(=O)CCCCCNC(=O)[C@H](CCCNC(=N)N)NC(=O)CCCCCNC(=O)[C@H](CCCNC(=N)N)NC(=O)[C@H](CCCNC(=N)N)NC(=O)CCCCCNC(=O)[C@H](CCCNC(=N)N)NC(=O)[C@H](CCCNC(=N)N)NC(=O)CCCCCNC(=O)[C@H](CCCNC(=N)N)NC(=O)[C@H](CCCNC(=N)N)NC(=O)CCCCCNC(=O)[C@@H](N)CCCNC(=N)N)CC%22)O[C@@H](n%22cnc%23c(=O)[nH]c(N)nc%23%22)C%21)O[C@@H](n%21cnc%22c(N)ncnc%22%21)C%20)O[C@@H](n%20cnc%21c(N)ncnc%21%20)C%19)O[C@@H](n%19cnc%20c(N)ncnc%20%19)C%18)O[C@@H](n%18ccc(N)nc%18=O)C%17)O[C@@H](n%17cnc%18c(N)ncnc%18%17)C%16)O[C@@H](n%16ccc(N)nc%16=O)C%15)O[C@@H](n%15cnc%16c(=O)[nH]c(N)nc%16%15)C%14)O[C@@H](n%14cnc%15c(=O)[nH]c(N)nc%15%14)C%13)O[C@@H](n%13cnc%14c(N)ncnc%14%13)C%12)O[C@@H](n%12ccc(N)nc%12=O)C%11)O[C@@H](n%11cnc%12c(N)ncnc%12%11)C%10)O[C@@H](n%10ccc(N)nc%10=O)C9)O[C@@H](n9ccc(N)nc9=O)C8)O[C@@H](n8ccc(N)nc8=O)C7)O[C@@H](n7cnc8c(N)ncnc87)C6)O[C@@H](n6cnc7c(N)ncnc76)C5)O[C@@H](n5cnc6c(N)ncnc65)C4)O[C@@H](n4cnc5c(=O)[nH]c(N)nc54)C3)O2)c(=O)[nH]c1=O (some centres not stated)
Non-toxic: Activity [8] | Activity [15] | Activity [17]
52 µM: CC50 [32]
inactive: Activity [5] | Activity [11] | Activity [19] | Activity [20] | Activity [22] | Activity [23] | Activity [27] | Activity [29] | Activity [30] | Activity [31]
active: Activity [1] | Activity [2] | Activity [3] | Activity [4] | Activity [7] | Activity [9] | Activity [10] | Activity [12] | Activity [14] | Activity [16] | Activity [18] | Activity [21] | Activity [24] | Activity [25] | Activity [26] | Activity [28]
2000 nM: IC50 [6]
Toxic: Activity [13]

From ChEMBL document CHEMBL1629545, “A morpholino oligomer targeting highly conserved internal ribosome entry site sequence is able to inhibit multiple species of picornavirus” (Antimicrob Agents Chemother, 2008)
